The values below come from ChEMBL document CHEMBL1123673, “Comparison of aminoglycoside antibiotics with respect to uptake and lethal activity in Escherichia coli” (J Med Chem, 1987).

Data set [1] deals with Escherichia coli.
Data set [2] deals with Escherichia coli. Briefly: Estimated rate of [3H]DHS uptake in Escherichia coli K12 (ATCC 25868). Set-up: unit not given here. The class given is functional. Put shortly: (§1)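 Cultures in tryptone-peptone broth at 37 °C with shaking, grown from OD600 ~0.05 to 0.20, then preexposed to antibiotic for 20 min at 37 °C. Cells pelleted, resuspended in equal volume fresh broth, pulsed 5.0 min at 37 °C with [3H]DHS (1.0 µCi/mL, 3.8 Ci/mmol). Samples filtered, washed with 0.1 M LiCl, scintillation counted. C50 = half-maximal rate estimated from dose-response curves.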

Data set [3] can be described thus: (§2) Percent killing of the total Escherichia coli K12 (ATCC 25868)cells at the C50 concentration was determined. It is filed as functional.
The nature of data set [4]: (§3) Lethal dose required to kill 90% of the Escherichia coli K12 (ATCC 25868) cell population. It is filed as functional. Put shortly:
(§4)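 E. coli K12 in tryptone-peptone broth at 37 °C, OD600 0.20, exposed 20 min at 37 °C to antibiotic; pellets resuspended to OD600 0.10–0.15 in TPB, serially diluted, plated on tryptone-peptone agar, colonies counted after overnight at 37 °C. Value is the concentration killing 90% of the population.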

Data set [5] can be described thus: (§5) Percent killing of the total Escherichia coli K12 (ATCC 25868) cells at the C50 concentration was determined. The class given is functional.
The nature of data set [6]: as §2. The class given is ADME.
Data set [7] in a line: as §3. The class given is ADME. Put shortly:
as §4

Data set [8] deals with Escherichia coli. Briefly: Concentration required for half maximum rate of enhanced [3H]DHS (Dihydrostreptomycin) uptake in Escherichia coli K12 (ATCC 25868)was estimated from dose-response curves. The class given is functional. Put shortly: as §1
The subject of data set [9] is Escherichia coli. Put plainly: Estimated rate of [3H]DHS (Dihydrostreptomycin) uptake in Escherichia coli K12 (ATCC 25868) [pmol/min (optical density unit)E-1] at the C50 was determined.; OD means optical density. The class given is functional. In short, it runs like this: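 E. coli K12 grown in tryptone-peptone broth at 37 °C with shaking to OD600 0.20, preexposed 20 min at 37 °C to antibiotic across a dose range; cells pelleted, resuspended in TPB, given [3H]DHS (1.0 µCi/mL, 3.8 Ci/mmol) for 5.0 min at 37 °C; filtered, washed with 0.1 M LiCl, scintillation counted. Rate read at C50 (half-maximal induced rate) from dose-response curves.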

Data set [10] in a line: as §5. The class given is ADME.
Data set [11] deals with Escherichia coli. Put plainly: Estimated rate of [3H]DHS (Dihydrostreptomycin) uptake in Escherichia coli K12 (ATCC 25868) [pmol/min (optical density unit)E-1] at the C50 was determined. It is filed as functional. In short, it runs like this: as §1
The test system of data set [12] is Escherichia coli. Put plainly: Estimated rate of [3H]DHS (Dihydrostreptomycin) uptake in Escherichia coli K12 (ATCC 25868) [pmol/min (optical density unit)E-1] at the C50 was determined;OD means optical density. The class given is functional. Put shortly:
as §1

`CN[C@@H]1[C@H](O[C@H]2[C@H](O[C@H]3[C@H](O)[C@@H](O)[C@H](N=C(N)N)[C@@H](O)[C@@H]3N=C(N)N)O[C@@H](C)[C@]2(O)C=O)O[C@@H](CO)[C@H](O)[C@H]1O` [STREPTOMYCIN]: the C50 in data set [1] is 0.34 µM. Also, the Uptake at C50 in data set [2] is 5.8. In addition, the “Kill at C50” value in data set [3] came out at 88%. The compound also came in with an LD90 in data set [4] of 0.36 µM.
Compound `NCC[C@H](O)C(=O)N[C@@H]1C[C@H](N)[C@@H](O[C@H]2O[C@H](CN)[C@@H](O)[C@H](O)[C@H]2O)[C@H](O)[C@H]1O[C@H]1O[C@H](CO)[C@@H](O)[C@H](N)[C@H]1O` (stereo in doubt) [AMIKACIN] yielded an LD90 in [4] of 0.32 µM. Further, the “Kill at C50” value in [5] is recorded as 76%.
`NC[C@H]1O[C@H](O[C@H]2[C@H](O)[C@@H](O[C@H]3O[C@H](CO)[C@@H](O)[C@H](N)[C@H]3O)[C@H](N)C[C@@H]2N)[C@H](N)C[C@@H]1O` [TOBRAMYCIN]: the “Kill at C50” value in data set [6] turned out to be 54%. Also, the Uptake at C50 in data set [2] is 8.3. For the same compound, the LD90 in data set [7] is 0.71 µM. Besides, the C50 in [8] is 0.24 µM.
Consider `NCC[C@H](O)C(=O)N[C@@H]1C[C@H](N)[C@@H](O[C@H]2O[C@H](CN)[C@@H](O)[C@H](O)[C@H]2O)[C@H](O)[C@H]1O[C@H]1O[C@H](CO)[C@@H](O)[C@H](N)[C@H]1O` (stereo in doubt), for which the C50 in [1] came out at 0.21 µM. The Uptake at C50 in data set [9] was 4.7.
For `CN[C@@H]1[C@@H](O)[C@@H](O[C@@H]2[C@@H](O)[C@H](O[C@H]3O[C@H]([C@@H](C)NC)CC[C@H]3N)[C@@H](N)C[C@H]2N)OC[C@]1(C)O` [GENTAMICIN C1], the C50 in data set [1] is 0.21 µM. The Uptake at C50 in data set [9] is 5.5. In addition, in [7], the LD90 came to 0.25 µM. For the same compound, in data set [10], the “Kill at C50” value was 85%.
As to `CNC1C(O)C(OC2C(N)CC(N)C(OC3OC(C(C)N)CCC3N)C2O)OCC1(C)O` (centres undefined), the LD90 in data set [7] is 0.14 µM. For the same compound, in data set [8], the C50 is 0.26 µM. In data set [10], the “Kill at C50” value is 98%. Also, in data set [11], the Uptake at C50 is 6.5.
For `CN[C@@H]1[C@@H](O[C@H]2O[C@H](CO)[C@@H](N)[C@H](O)[C@H]2O)OC2C[C@@H](N)[C@@H](O[C@H]3[C@H](O)[C@@H](O)[C@H](N)C[C@@H]3N)OC2[C@@H]1O` (some centres undefined) [APRAMYCIN], the Uptake at C50 in [12] is 4. Also, the C50 in data set [1] amounted to 0.87 µM. Moreover, the LD90 in [7] was 0.67 µM. Further, the “Kill at C50” value in data set [10] is recorded as 95%.
